Bioassay records deposited in PubChem by several laboratories.
Arr AP2 block – inhibitors of beta-arrestin/AP2 binding, primary screen, biochemical, GPCR trafficking, flow cytometry; beta-arrestin 1 C-terminal peptide binding to AP2 beta2-adaptin appendage (human); FITC-arrestin peptide / GST-AP2 beads; AP2 beta2 appendage carries R879A mutation; inhibition, % at 10 µM; 0.31% of 340,000 active; AID 504490, 2011;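 active = inhibition above a set limit, near 3 SD of compounds lacking own fluorescence, cut at about 54% in these data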;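 also: plate controls were DMSO wells for no effect and 5 µM unlabelled arrestin peptide for full effect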
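System: GST-AP2 R879A glutathione beads; medium: PBS, Tween 20 0.05%, BSA 0.1%; reagent: fluorescein-tagged arrestin peptide at 50 nM final; schedule: pre-incubation 12 min, peptide binding 1 h, room temperature; detection: flow cytometry, FL1 (488/535 nm); read-out: inhibition as reduced fluorescein signal on beads, percent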
procasp7 counter – procaspase-7 activators, primary screen, counter-screen for procaspase-3 activator project, biochemical, absorbance, HTS, human; activation, % at 8.5 µM; 0.093% of 330,000 active; recombinant procaspase-7, Ac-DEVD-pNA absorbance 405 nm; D23A/D198A/D206A triple mutant, cannot self-cleave; scale: DMSO 0, 5 µM enzyme 100;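 active = percent activation above the screen-wide mean plus 3 SD, cut at about 25% in these data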
Target sequence (P55210 whole entry D23A/D198A/D206A): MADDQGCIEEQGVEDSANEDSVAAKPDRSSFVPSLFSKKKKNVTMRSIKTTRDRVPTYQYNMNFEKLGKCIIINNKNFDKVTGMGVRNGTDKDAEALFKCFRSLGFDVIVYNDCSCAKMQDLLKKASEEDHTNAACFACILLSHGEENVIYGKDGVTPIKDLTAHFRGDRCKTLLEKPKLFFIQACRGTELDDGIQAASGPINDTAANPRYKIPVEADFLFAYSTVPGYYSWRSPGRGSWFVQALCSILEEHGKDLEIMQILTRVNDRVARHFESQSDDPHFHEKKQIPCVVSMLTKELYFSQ
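Replicates: singlicate. Assay system: Procaspase-7 triple mutant (PC-7 D3A). Signal: 405 nm absorbance of p-nitroaniline. Times: 1 h preincubation, 2 h reaction. Buffer or medium: Zinc-free HEPES pH 7.4 with 300 mM NaCl, 0.01% Triton X-100. Also added: DEVD-pNA substrate. Benchmarks: DMSO wells as 0%, DMSO with 5 µM added PC-7 as 100%.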
proCasp3 act – activators of human procaspase-3 D3A mutant, primary screen, biochemical, absorbance, PC-3 D3A mutant, single concentration | recombinant procaspase-3 D3A, Ac-DEVD-pNA absorbance 405 nm | activation, % at 8.5 µM | 0.11% of 330,000 active;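 active = activation above the mean of all tested compounds plus 3 SD, cut at about 21% in these data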;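 also: 0% = DMSO alone and 100% = DMSO wells spiked with extra 5 µM PC-3 D3A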
Target sequence (P42574 whole entry D9A/D28A/D175A): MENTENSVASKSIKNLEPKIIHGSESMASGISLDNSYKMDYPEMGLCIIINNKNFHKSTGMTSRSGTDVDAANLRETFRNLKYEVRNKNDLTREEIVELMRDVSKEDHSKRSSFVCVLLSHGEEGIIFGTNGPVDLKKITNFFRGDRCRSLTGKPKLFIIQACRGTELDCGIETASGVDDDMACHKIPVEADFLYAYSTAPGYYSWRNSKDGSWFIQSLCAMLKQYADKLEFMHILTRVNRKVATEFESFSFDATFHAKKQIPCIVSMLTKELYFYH
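System: Procaspase-3 D3A mutant. Medium: Zinc-free 300 mM NaCl, 50 mM HEPES, 0.01% Triton X-100. Schedule: 1 h preincubation plus 2 h reaction at 25 °C. Measured by: 405 nm absorbance of p-nitroaniline, reads at 0 and 120 min. Read-out: percent activation relative to control range.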
HGIII-sPLA2 inh – human group III sPLA2 inhibitors, primary screen, biochemical, QFRET, BODIPY PC-A2 liposome substrate; Group 3 secretory phospholipase A2 (Homo sapiens), Q9NZ20; inhibition, % at 12.2 µM; 0.56% of 370,000 active; QFRET BODIPY PC-A2 liposome hydrolysis, fluorescence;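 active = inhibition above mean plus 3 SD of compounds lying within the high and low control bounds, cut at about 19% in these data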;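 also: 0% = median of test compound wells and 100% = no enzyme DMSO wells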
PLC-gamma1 inh – PLC-gamma1 enzyme inhibitors, primary screen, biochemical, fluorescence, purified enzyme; 1-phosphatidylinositol 4,5-bisphosphate phosphodiesterase gamma-1 (Homo sapiens), P19174; fluorogenic substrate; inhibition, % at 12.2 µM; 0.84% of 370,000 active; AID 720700, 2013; in the data active = inhibition above about 9.5%
PLC-beta3 inh – human PLC-beta3 inhibitors, primary screen, biochemical, fluorescence. inhibition, % at 12.2 µM. AID 720704, 2013. 0.18% of 370,000 active. Purified PLC-beta3, fluorogenic substrate; in the data active = inhibition above about 11%;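 also: 0% = median of compound wells on plate and 100% = full blocker control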
hGIII sPLA2 conf – human group III sPLA2 inhibitors, confirmation, biochemical, QFRET, triplicate. shares compounds with HGIII-sPLA2 inh. inhibition, % at 12.2 µM. recombinant hGIII-sPLA2, BODIPY PC-A2 QFRET fluorescence. 34% of 2,000 active;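 active = mean inhibition across triplicates above the hit cutoff set in the earlier primary screen, cut at about 19% in these data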;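 also: 0% = enzyme with DMSO and 100% = DMSO wells lacking enzyme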
535nm interf – 535nm fluorescence optical interference, confirmation, artefact control for HGIII-sPLA2 inhibitor project, biochemical, QFRET. shares compounds with HGIII-sPLA2 inh. BODIPY FL product fluorescence interference. inhibition, % at 12.2 µM. 8.5% of 2,000 active;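 active = average inhibition above the solvent-only control mean plus 3 SD, cut at about 6% in these data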;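 also: 0% = DMSO with substrate plus product and 100% = DMSO with substrate alone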
BODIPY interf DR – 535nm fluorescence optical interference, dose response, artefact control for HGIII-sPLA2 inhibitor project, biochemical, QFRET. shares compounds with HGIII-sPLA2 inh. BODIPY FL product fluorescence interference, cell-free. IC50, µM. 240 tested, under 10 active;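 active = IC50 at or below 10 µM; inactive = IC50 above 10 µM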
Numbers without * were called inactive; · = no result given. Only some compounds are listed: those with a hit (about 1.9% of all), similar ones and a draw of the others.

SMILES | Arr AP2 block | procasp7 counter | proCasp3 act | HGIII-sPLA2 inh | PLC-gamma1 inh | PLC-beta3 inh | hGIII sPLA2 conf | 535nm interf | others
O=[N+]([O-])c1cc([N+](=O)[O-])c2c(=Nc3ccccc3)n(-c3ccccc3)n(O)c2c1 | 22.6 | 3.9 | 10.3 | 34.6* | -1.3 | -11.0 | 56.2* | 18.6*
COc1cc(CN2CCCC(C)C2)ccc1OCc1ccccc1 (stereo not given) | 19.2 | 3.6 | 8.3 | -10.8 | 4.8 | -3.3 | · | ·
CCOc1cc(CNc2ccc3c(c2)OCCO3)cc(Br)c1OCC | 3.2 | -2.4 | -9.2 | 22.8* | -0.9 | -4.4 | 34.5* | -3.9 | BODIPY interf DR=>122
O=S(=O)(NNc1nccc(C(F)(F)F)n1)c1cccc(Cl)c1Cl | 49.2 | -16.4 | -9.1 | 57.8* | 0.4 | -5.0 | 84.1* | 87.6*
CN1CCC/C1=C1/C(=O)N(c2ccccc2)N=C1NC(=O)Nc1cccc(Cl)c1 | 42.7 | -8.9 | 2.4 | -1.0 | -1.2 | 2.3 | · | ·
COc1cc(OC)nc(NC(=O)C(C)C)n1 | -4.1 | -0.5 | 5.1 | 19.7* | 6.3 | 6.1 | 3.0 | 0.5
Cc1cc2ncn(S(=O)(=O)N(C)C)c2cc1C | 3.2 | 7.7 | -2.9 | -1.3 | 3.9 | 1.9 | · | ·
C/C(=N\NC(=S)NC(C)C)c1cccc([N+](=O)[O-])c1 | 4.9 | 9.1 | -7.8 | 19.7* | 1.0 | 3.5 | 22.2* | -4.8
COc1ccc(/C=C(\C#N)c2nc3ccc(C)cc3[nH]2)cc1Oc1ccc(C(F)(F)F)cc1[N+](=O)[O-] | 3.7 | -6.3 | -2.7 | 19.7* | -12.1 | -19.5 | -5.2 | -12.7
COCCCNC(=O)CN(Cc1ccc(Cl)cc1)S(C)(=O)=O | -5.7 | -1.6 | 1.2 | 20.6* | 2.2 | 2.7 | 5.6 | -6.8
Cc1cc(C)n(-c2ccc(NC(=O)C3CCN(Cc4ccc(C)o4)CC3)cc2)n1 | 38.8 | 12.0 | -4.5 | -8.9 | 2.5 | -8.9 | · | ·
CSc1cccc(NC(N)=S)c1 | 39.0 | 5.3 | 2.9 | 19.7* | -2.9 | -2.0 | 18.1 | -6.8
O=C(NNC(=O)c1ccc2ccccc2c1O)c1ccccc1Cl | -2.5 | -10.6 | -3.6 | 30.8* | -5.8 | -5.8 | 36.6* | 2.7 | BODIPY interf DR=>122
Cc1ccc(NC(=O)c2cnccn2)cc1 | 33.6 | 7.5 | 5.8 | 4.9 | 1.3 | -0.7 | · | ·
CCC(=O)Nc1ccc2c(c1)C(=O)N(C)[C@@H]1CC[C@@H](CC(=O)NCCN3CCCCC3)O[C@H]1CO2 | · | · | · | 20.6* | 7.8 | -2.6 | 1.9 | -5.0
Cc1nn(CC(=O)N2CCN(c3ccccc3)CC2)c(C)c1[N+](=O)[O-] | 19.8 | -1.1 | -7.7 | 5.6 | -0.1 | -5.8 | · | ·
CC(C)C1Nc2c(O)cc(Cl)c([N+](=O)[O-])c2C2C=CCC21 (stereo not given) | 15.8 | · | · | 19.5* | 3.9 | 4.8 | 13.4 | 10.4*
COCCN1C(=O)C2=C(C1=O)C1N(C)c3ccccc3[C@@]13C[C@@H](CO)N(C(C)=O)C3=N2 (stereo not given in full) | · | · | · | 6.9 | 0.2 | 1.6 | · | ·
COc1ccc(N=Cc2c(O)c3ccccc3oc2=O)cc1 | 34.8 | 11.5 | 8.9 | 0.2 | -1.4 | -5.1 | · | ·
COc1ccc(N2CCN(C(=S)Nc3cc(C)ccc3C)CC2)cc1 | 3.0 | 3.4 | 2.4 | 21.1* | 2.0 | -1.4 | 14.7 | -6.1
COc1ccc(NC(=O)CSc2nnc(-c3n[nH]c4c3CCC4)n2N)cc1 | · | · | · | 4.5 | 1.6 | 0.2 | · | ·
CCc1ccc(C(=O)NCc2ccc(Cl)cc2)cc1 | 3.4 | 1.8 | 1.6 | 20.5* | 1.5 | 5.7 | 6.6 | -6.5
C/C(CC(C)(C)C1CCCCC1)=N\NC(N)=S | -2.8 | 7.3 | 0.8 | 20.2* | 3.9 | -2.1 | 19.4* | -3.5
Nc1nc(-c2ccccc2)c(N=Nc2ccc(Cl)cc2)s1 | 21.3 | -2.9 | -2.2 | 19.3* | 1.0 | -1.8 | 34.3* | 7.1*
CCn1c(COc2ccc(Cl)cc2)nnc1SCC(=O)Nc1ccccc1-c1ccccc1 | · | · | · | -23.0 | -0.2 | -0.7 | · | ·
SMILES | Arr AP2 block | procasp7 counter | proCasp3 act | HGIII-sPLA2 inh | PLC-gamma1 inh | PLC-beta3 inh | hGIII sPLA2 conf | 535nm interf | others
CCN(CC)CCCNC(=O)CC1Oc2ccccc2NC1=O (stereo not given) | · | · | · | -0.1 | -2.9 | 1.0 | · | ·
Cc1ccc(CNC(=O)C2CCC(=O)N2Cc2ccc(C)cc2)cc1 (stereo not given) | -22.1 | 1.7 | 0.2 | 15.5 | 0.9 | -5.4 | · | ·
O=C(Nc1ccc(Nc2ccccc2)cc1)C1CC1 | 15.7 | -4.4 | -5.2 | 5.3 | 6.9 | 1.8 | · | ·
Cc1ccc(S(=O)(=O)N2CCC(C(=O)NCc3cccnc3)CC2)cc1 | 11.1 | 6.4 | 1.9 | -1.9 | 4.1 | -3.7 | · | ·
O=c1[nH]c2ccc(NC(=S)Nc3ccc(Cl)cc3Cl)cc2[nH]1 | 4.2 | -4.9 | -6.6 | -2.6 | -1.2 | 0.6 | · | ·
O=C(/C=C/c1ccc(F)cc1)OCC(=O)c1ccc[nH]1 | 26.6 | 2.7 | -1.0 | -6.0 | 0.3 | -3.5 | · | ·
C=CCn1c(SCc2n[nH]c(=S)n2-c2ccccc2)nnc1-c1ccccc1 | -17.7 | -1.2 | 3.2 | 20.1* | -2.1 | -6.6 | 9.4 | -0.5
CCN(CC)S(=O)(=O)c1ccc(C(=O)Oc2coc(CSc3nc(C)cc(C)n3)cc2=O)cc1 | 8.7 | -0.5 | 5.0 | 20.6* | 2.1 | -1.2 | -28.9 | -28.7
O=C(CCc1nc(-c2ccccc2Cl)no1)NCCc1ccccc1 | -3.4 | 5.9 | 9.1 | 6.2 | 1.4 | -1.1 | · | ·
COC(=O)[C@]12C[C@H](CC(=O)NCc3ccc(C)o3)C(=O)N(Cc3ccc(Cl)cc3Cl)C1=C[C@H](C(C)(C)C)O[C@@H]2C | · | · | · | -11.3 | 0.3 | 4.2 | · | ·
COc1ccc(CC(=O)OCC(=O)Nc2ccc(C(=O)Nc3ccc(OC)cc3)cc2)cc1 | -27.3 | 2.8 | 6.5 | -3.5 | -1.8 | -6.6 | · | ·
CCCCNC(=S)NNC(=O)c1nn(C)c(C)c1Cl | -2.1 | 4.1 | -2.0 | 23.3* | -0.4 | 4.0 | 20.6* | 0.0
CCn1c(-c2csc3ccccc23)n[nH]c1=S | 27.5 | -6.5 | -18.6 | 24.0* | -4.0 | -5.0 | 22.4* | 1.1
